Assay [1] relates to Bacillus subtilis. The experiment in a line: Antibacterial activity against Bacillus subtilis assessed as cell shape defects at 1 times MIC after 2 hrs in presence of methylsulfonyl methane by phase contrast microscopic analysis. The format is functional. An outline of the steps: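 B. subtilis grown in LB at 37 °C to OD600 ~0.2 and treated, with or without MSM for osmotic stabilization, for 30 min or 2 h. Stained with FM 4-64 (1 μg/mL), DAPI (1 μg/mL) and SYTOX Green (1 μg/mL) to score permeability. Examined by deconvolution and phase-contrast microscopy.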

For assay [2], the system named is Escherichia coli. The assay can be described thus: Antibacterial activity against tolC deficient Escherichia coli assessed as formation of spheroplasts at 125 ug/ml after 30 mins in presence of sucrose by FM4-64/DAPI/SYTOX Green staining-based deconvolution microscopic analysis. The format is functional.
Assay [3] deals with Escherichia coli. The experiment in a line: Antibacterial activity against tolC deficient Escherichia coli assessed as cell lysis at 125 ug/ml after 2 hrs in presence of sucrose by FM4-64/DAPI/SYTOX Green staining-based deconvolution microscopic analysis. Type of assay: functional.
Assay [4] relates to Escherichia coli. The experiment in a line: Antibacterial activity against tolC deficient Escherichia coli assessed as formation of misshapen cells at 125 ug/ml after 30 mins in presence of sucrose by FM4-64/DAPI/SYTOX Green staining-based deconvolution microscopic analysis. Type of assay: functional.
Assay [5] concerns Escherichia coli. The assay can be described thus: Antibacterial activity against Escherichia coli O157:H7 ATCC 35150 after 18 to 22 hrs in absence of colistin by broth microdilution method. Type of assay: functional. In general terms: In broth dilution the organism is exposed to a series of concentrations in liquid medium.
In assay [6] the test system is Enterobacter cloacae. The experiment in a line: Antibacterial activity against Enterobacter cloacae BAA-1154 after 18 to 22 hrs in presence of 1/4 times MIC colistin by broth microdilution method. Type of assay: functional. In short, it runs like this:
(§1)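 Broth microdilution per CLSI guidelines. Gram-negatives grown in TSB. Each strain tested alone and again with colistin at ¼ × MIC to permeabilize the outer membrane. Plates incubated at 37 °C for 18–22 h. MIC read as the lowest concentration showing no visible growth.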

Assay [7] has as its system Enterobacter cloacae. The assay can be described thus: Antibacterial activity against Enterobacter cloacae BAA-1154 after 18 to 22 hrs in absence of colistin by broth microdilution method. Type of assay: functional.
For assay [8], the system named is Pseudomonas aeruginosa. The experiment in a line: Antibacterial activity against Pseudomonas aeruginosa ATCC 15442 after 18 to 22 hrs in presence of 1/4 times MIC colistin by broth microdilution method. Type of assay: functional. An outline of the steps:
as §1

Assay [9] relates to Acinetobacter baumannii. The assay can be described thus: Antibacterial activity against Acinetobacter baumanii ATCC 19606 after 18 to 22 hrs in absence of colistin by broth microdilution method. The format is functional. To be noted: ATCC 19606 = CIP 70.34 = JCM 6841. In short, it runs like this: as §1
The test system of assay [10] is Escherichia coli. The experiment in a line: Antibacterial activity against Escherichia coli O157:H7 ATCC 35150 after 18 to 22 hrs in presence of 1/4 times MIC colistin by broth microdilution method. The format is functional.
Assay [11] relates to Klebsiella pneumoniae. The experiment in a line: Antibacterial activity against Klebsiella pneumoniae BAA-1706 after 18 to 22 hrs in presence of 1/4 times MIC colistin by broth microdilution method. Type of assay: functional. In short, it runs like this:
as §1

Assay [12] concerns Acinetobacter baumannii. The experiment in a line: Antibacterial activity against Acinetobacter baumanii ATCC 19606 after 18 to 22 hrs in presence of 1/4 times MIC colistin by broth microdilution method. Type of assay: functional. To be noted: ATCC 19606 = CIP 70.34 = JCM 6841. In short, it runs like this: as §1
The subject of assay [13] is Klebsiella pneumoniae. The assay can be described thus: Antibacterial activity against Klebsiella pneumoniae BAA-1706 after 18 to 22 hrs in absence of colistin by broth microdilution method. Type of assay: functional.
Assay [14] concerns Pseudomonas aeruginosa. The experiment in a line: Antibacterial activity against Pseudomonas aeruginosa ATCC 15442 after 18 to 22 hrs in absence of colistin by broth microdilution method. The format is functional.
A short description of assay [15]: Induction of proton motive force collapse in Escherichia coli inverted membrane vesicle in presence of succinate/O2-driven PMF generation system by ACMA-based fluorescence assay. The format is functional, cell membranes. In short, it runs like this: (§2)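 E. coli inverted membrane vesicles (0.1 mg/mL membrane protein) with 2 μM ACMA and 0.5 mM ATP or succinate, in 10 mM HEPES-KOH, 5 mM MgSO4, 100 mM KCl, pH 7.5. Proton gradient followed by ACMA fluorescence (ex 410/em 480 nm). EC50 taken from dose-response curves. CCCP used as reference uncoupler.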

Assay [16] is described as follows: Induction of proton motive force collapse in Escherichia coli inverted membrane vesicle in presence of ATP-driven PMF generation system by ACMA-based fluorescence assay. The format is functional, cell membranes. An outline of the steps: as §2
Assay [17] has as its system Bacillus subtilis. The experiment in a line: Antibacterial activity against Bacillus subtilis assessed as pool of membranes at 5 times MIC after 2 hrs in presence of methylsulfonyl methane by phase contrast microscopic analysis. Type of assay: functional. In short, it runs like this: (§3)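 B. subtilis grown in LB at 37 °C to OD600 ~0.2, then treated at 5 × MIC with MSM for osmotic stabilisation. At 2 h, stained with FM 4-64 (1 μg/mL), DAPI (1 μg/mL) and SYTOX Green (1 μg/mL). Imaged by deconvolution fluorescence and phase contrast microscopy.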

Assay [18] has as its system Enterococcus faecalis. The experiment in a line: Antibacterial activity against vancomycin-resistant Enterococcus faecalis clinical isolates after 18 to 22 hrs by broth microdilution method. The format is functional. An outline of the steps: (§4)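 CLSI broth microdilution against panels of enterococcal isolates. E. faecalis grown in TSB, E. faecium in BHI, 37 °C for 18–22 h. MIC is the lowest concentration without visible growth. MIC50 is the value inhibiting 50% of isolates in each group.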

Assay [19] relates to Enterococcus faecalis. The experiment in a line: Antibacterial activity against vancomycin-resistant Enterococcus faecalis HM-201 infected in Caenorhabditis elegans AU37 assessed as reduction in bacterial burden at 20 ug/ml after 18 hrs by CFU-based […] analysis relative to control. Type of assay: functional. An outline of the steps: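 C. elegans AU37 adults infected on an E. faecalis HM-201 lawn for 2 h, washed in M9, 20–25 worms per well. Treated in triplicate with 20 μg/mL, with water as negative control. Worms washed, lysed with silicon carbide by vortexing, diluted serially and plated on TSA with 50 μg/mL gentamicin. CFU counted after 18 h at 37 °C and expressed as % reduction versus untreated worms.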

For assay [20], the system named is Bacillus subtilis. The assay can be described thus: Antibacterial activity against Bacillus subtilis assessed as bending of cells at 5 times MIC after 2 hrs in presence of methylsulfonyl methane by phase contrast microscopic analysis. Type of assay: functional. An outline of the steps: as §3
Assay [21] relates to Enterococcus faecium. The experiment in a line: Bactericidal activity against Vancomycin-resistant Enterococcus faecium clinical isolates after 18 to 22 hrs by broth microdilution method. The format is functional. In short, it runs like this:
(§5)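 MBC follows the broth microdilution MIC. 5 μL aliquots spotted onto TSA (E. faecalis) or BHI agar (E. faecium), incubated 37 °C for 18–22 h. MBC is the concentration giving >99% reduction in bacterial count. MBC50 is the value for 50% of isolates.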

Assay [22] concerns Enterococcus faecium. The assay can be described thus: Antibacterial activity against Enterococcus faecium clinical isolates after 18 to 22 hrs by broth microdilution method. The format is functional. An outline of the steps:
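Enterococcus faecium grown in BHI. MIC by CLSI broth microdilution, 37 °C for 18–22 h. Lowest concentration with no visible growth taken as MIC, reported as MIC50 across the isolates.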

The subject of assay [23] is Enterococcus faecalis. The assay can be described thus: Antibacterial activity against Enterococcus faecalis clinical isolates after 18 to 22 hrs by broth microdilution method. Type of assay: functional. An outline of the steps: as §4
The subject of assay [24] is Bacillus subtilis. The experiment in a line: Antibacterial activity against Bacillus subtilis assessed as misshapen cells at 5 times MIC after 2 hrs in presence of methylsulfonyl methane by phase contrast microscopic analysis. The format is functional. An outline of the steps: as §3
Assay [25] concerns Enterococcus faecalis. The experiment in a line: Bactericidal activity against vancomycin-resistant Enterococcus faecalis clinical isolates after 18 to 22 hrs by broth microdilution method. The format is functional. In short, it runs like this: as §5
The subject of assay [26] is Enterococcus faecium. The assay can be described thus: Antibacterial activity against vancomycin-resistant Enterococcus faecium clinical isolates after 18 to 22 hrs by broth microdilution method. Type of assay: functional. In short, it runs like this:
as §4

Assay [27] concerns Enterococcus faecalis. The assay can be described thus: Inhibition of UPPP-mediated peptidoglycan biosynthesis in Enterococcus faecalis NR-31975 assessed as accumulation of UDP-N-acetylmuramyl-pentapeptide at 10 times MIC after 30 mins by HPLC-MS analysis. An outline of the steps: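 Pellets boiled 30 min. UDP-N-acetylmuramyl-pentapeptide measured by HPLC-TOF MS on a phenyl column, 5–20% acetonitrile/0.1% formic acid gradient, positive ESI.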

Converted amounts (≈) assume the structure as drawn. The source made the active and inactive calls. No cut-off for these calls is given here.

Take `N[C@@H]1CONC1=O`: the result in the assay with Bacillus subtilis [1], in the assay with Escherichia coli [2], in the assay with Escherichia coli [3] and in the assay with Escherichia coli [4] was Active.
A word on the MIC: it is the least concentration at which growth counts as inhibited. Consider `CC[C@H]1OC(=O)[C@H](C)[C@@H](O[C@H]2C[C@@](C)(OC)[C@@H](O)[C@H](C)O2)[C@H](C)[C@@H](O[C@@H]2O[C@H](C)C[C@H](N(C)C)[C@H]2O)[C@](C)(O)C[C@@H](C)C(=O)[C@H](C)[C@@H](O)[C@]1(C)O` [ERYTHROMYCIN], for which the MIC amounted to 64 µg/mL (≈ 87.2 µM) in the assay with Escherichia coli [5]; 1 µg/mL in the assay with Enterobacter cloacae [6]; 128 µg/mL (≈ 174 µM) in the assay on Enterobacter cloacae [7]; 1 µg/mL with Pseudomonas aeruginosa [8]; 8 µg/mL (≈ 10.9 µM) in the assay on Acinetobacter baumannii [9]; 1 µg/mL in the assay with Escherichia coli [10]. Moreover, the MIC with Klebsiella pneumoniae [11] was determined as 0.5 µg/mL; in the assay with Acinetobacter baumannii [12], 0.5 µg/mL; in the assay on Klebsiella pneumoniae [13], 128 µg/mL (≈ 174 µM); in the assay with Pseudomonas aeruginosa [14], 128 µg/mL (≈ 174 µM).
The EC50 is the midpoint of the concentration-response curve. As for `N#CC(C#N)=NNc1cccc(Cl)c1` [CARBONYL CYANIDE M-CHLOROPHENYLHYDRAZONE], the figures for the EC50 in assay [15] and in assay [16] were 200 nM and 400 nM, respectively.
A word on the MIC50: it is the lowest concentration that inhibits either 50% of growth or 50% of the strains tested, depending on the study. Higher therefore signals weaker potency. `CN[C@H](CC(C)C)C(=O)N[C@H]1C(=O)N[C@@H](CC(N)=O)C(=O)N[C@H]2C(=O)N[C@H]3C(=O)N[C@H](C(=O)N[C@H](C(=O)O)c4cc(O)cc(O)c4-c4cc3ccc4O)[C@H](O)c3ccc(c(Cl)c3)Oc3cc2cc(c3O[C@@H]2O[C@H](CO)[C@@H](O)[C@H](O)[C@H]2O[C@H]2C[C@](C)(N)[C@H](O)[C@H](C)O2)Oc2ccc(cc2Cl)[C@H]1O` [VANCOMYCIN]: the outcome in the assay on Bacillus subtilis [17], in the assay on Bacillus subtilis [20] and in the assay on Bacillus subtilis [24] was Active. For the same compound, the MIC50 against Enterococcus faecalis [18] is greater than 64 µg/mL; against Enterococcus faecium [22], 1 µg/mL (≈ 0.69 µM); in the assay with Enterococcus faecalis [23] it was 1 µg/mL (≈ 0.69 µM); with Enterococcus faecium [26], greater than 64 µg/mL. Further, the result with Enterococcus faecalis [19] was inactive. For the same compound, the MBC50 in the assay on Enterococcus faecium [21] and against Enterococcus faecalis [25] was greater than 64 µg/mL in each case. Besides, the inhibition entry in the assay with Enterococcus faecalis [27] is “Active”.
